Assay results taken from ChEMBL document CHEMBL3046382, “Synthesis and insecticidal activities and SAR studies of novel benzoheterocyclic diacylhydrazine derivatives” (2009).

Tests used:
Format in all cases: functional
Mythimna separata [1] = experiment: Stomach toxicity in fourth-instar Mythimna separata (Oriental armyworm) larvae in compound treated corn leaves assessed as mortality at 25 mg/kg measured after 4 days; conditions: 96 h
Mythimna separata [2] = experiment: Stomach toxicity in fourth-instar Mythimna separata (Oriental armyworm) larvae in compound treated corn leaves assessed as mortality at 100 mg/kg measured after 4 days; conditions: 96 h
Mythimna separata [3] = experiment: Stomach toxicity in fourth-instar Mythimna separata (Oriental armyworm) larvae in compound treated corn leaves assessed as mortality at 50 mg/kg measured after 4 days; conditions: 96 h
Culicidae [4] = experiment: Toxicity against fourth-instar larvae of Culex pipiens pallens assessed as mortality at 2 mg/kg measured after 7 to 10 days
Procedure, shortened: (§1)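 For each concentration, 1 mL of dilution was added to 99 mL water and 20 fourth-instar larvae introduced. Percentage mortality assessed 7–10 days after treatment.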

Culicidae [5] = experiment: Toxicity against fourth-instar larvae of Culex pipiens pallens assessed as mortality at 0.5 mg/kg measured after 7 to 10 days; procedure, shortened: as §1
Culicidae [6] = experiment: Toxicity against fourth-instar larvae of Culex pipiens pallens assessed as mortality at 1 mg/kg measured after 7 to 10 days; procedure, shortened: as §1
Mythimna separata [7] = experiment: Stomach toxicity in fourth-instar Mythimna separata(Oriental armyworm) larvae in compound treated corn leaves assessed as mortality at 200 mg/kg measured after 4 days; conditions: 96 h
Mythimna separata [8] = experiment: Stomach toxicity in fourth-instar Mythimna separata (Oriental armyworm) larvae in compound treated corn leaves assessed as mortality at 10 mg/kg measured after 4 days; conditions: 96 h
Mythimna separata [9] = experiment: Stomach toxicity in fourth-instar Mythimna separata (Oriental armyworm) larvae in compound treated corn leaves assessed as mortality at 5 mg/kg measured after 4 days; conditions: 96 h
Mythimna separata [10] = experiment: Stomach toxicity in fourth-instar Mythimna separata (Oriental armyworm) larvae in compound treated corn leaves assessed as mortality at 2.5 mg/kg measured after 4 days; conditions: 96 h

Compound	mortality at 25 mg/kg (Mythimna separata [1])	mortality at 100 mg/kg (Mythimna separata [2])	mortality at 50 mg/kg (Mythimna separata [3])	mortality at 2 mg/kg (Culicidae [4])	mortality at 0.5 mg/kg (Culicidae [5])	mortality at 1 mg/kg (Culicidae [6])	mortality at 200 mg/kg (Mythimna separata [7])	mortality at 10 mg/kg (Mythimna separata [8])	mortality at 5 mg/kg (Mythimna separata [9])	mortality at 2.5 mg/kg (Mythimna separata [10])
COc1cccc(C(=O)N(NC(=O)c2ccc3c(c2C)CC(C)(C)O3)C(C)(C)C)c1	0%	30%	20%	40%	10%	30%	100%			
Cc1cccc(C(=O)N(NC(=O)c2ccc3c(c2C)CC(C)(C)O3)C(C)(C)C)c1	0%	90%	30%	50%	10%	10%	100%			
Cc1c(C(=O)NN(C(=O)c2ccccc2Cl)C(C)(C)C)ccc2c1CC(C)O2 (stereo unspecified)	40%	100%	100%	30%	10%	20%	100%	0%		
Cc1c(C(=O)NN(C(=O)c2ccc(Cl)cc2)C(C)(C)C)ccc2c1CC(C)O2 (stereo unspecified)	90%	100%	100%	0%		0%	100%	0%		
Cc1c(C(=O)NN(C(=O)c2ccccc2)C(C)(C)C)ccc2c1CC(C)O2 (stereo unspecified)	80%	100%	90%	0%		0%	100%	0%		
Cc1cccc(C(=O)N(NC(=O)c2ccc3c(c2C)CC(C)O3)C(C)(C)C)c1 (stereo unspecified)	100%	100%	100%	0%		0%	100%	100%	15%	0%
Cc1cc(C)cc(C(=O)N(NC(=O)c2ccc3c(c2C)CC(C)(C)O3)C(C)(C)C)c1	20%	100%	90%	70%		0%	100%	0%		
Cc1c(C(=O)NN(C(=O)c2ccccc2[N+](=O)[O-])C(C)(C)C)ccc2c1CC(C)O2 (stereo unspecified)	20%	100%	60%	30%	0%	20%	100%	0%		
Cc1c(C(=O)NN(C(=O)c2cccc(Cl)c2)C(C)(C)C)ccc2c1CC(C)O2 (stereo unspecified)	30%	100%	80%	60%	10%	20%	100%	10%	0%	
Cc1c(C(=O)NN(C(=O)c2cc(Cl)cc(Cl)c2)C(C)(C)C)ccc2c1CC(C)O2 (stereo unspecified)	90%	100%	100%	80%	0%	50%	100%	90%	10%	0%
Cc1c(C(=O)NN(C(=O)c2ccc(Cl)cc2Cl)C(C)(C)C)ccc2c1CC(C)O2 (stereo unspecified)	90%	100%	100%	0%		0%	100%	0%		
